Active and inactive are the calls of the source. No cut-off for these calls is given here.
Columns and labels:
Mus musculus [1] = assay: Anti-inflammatory activity in poly(I:C)-induced airway inflammation C57BL/6 mouse model assessed as reduction in neutrophils recruitment into bronchoalveolar lavage fluid at 10 mg/kg, ip administered 1 day prior to poly(I:C) stimulation and redosed on day 2 followed by poly(I:C) stimulation by trypan blue staining-based hemocytometric analysis; type: functional, organism-based
[2] = target: Kappa-type opioid receptor (Homo sapiens) (UniProt P41145); assay: Displacement of [3H]U69593 from human kappa opioid receptor at 10 uM after 60 mins by scintillation counting analysis relative to control
[3] = target: Cannabinoid receptor 1 (Homo sapiens) (UniProt P21554); assay: Displacement of [3H]CP 55940 from human recombinant CB1 receptor at 10 uM after 120 mins by scintillation counting analysis relative to control
[4] = target: Muscarinic acetylcholine receptor M2 (Homo sapiens) (UniProt P08172); assay: Displacement of [3H]AF-DX 384 from human recombinant M2 receptor at 10 uM after 60 mins by scintillation counting analysis relative to control
[5] = target: 3',5'-cyclic-AMP phosphodiesterase 4D (Homo sapiens) (UniProt Q08499); assay: Displacement of [3H]cAMP from human recombinant PDE4D2 at 10 uM after 20 mins by scintillation counting analysis relative to control
[6] = target: D(1A) dopamine receptor (Homo sapiens) (UniProt P21728); assay: Displacement of [3H]-SCH 23390 from human recombinant dopamine D1 receptor at 10 uM after 60 mins by scintillation counting analysis relative to control
Mus musculus [7] = assay: Toxicity in mouse assessed as effect on RBC levels at 1 to 50 mg/kg, ip dosed daily for 1 month; type: organism-based; details: in vivo
Mus musculus [8] = assay: Toxicity in mouse assessed as effect on body weight at 1 to 50 mg/kg, ip dosed daily for 1 month; type: organism-based; details: in vivo
[9] = target: 5-hydroxytryptamine receptor 1A (Homo sapiens) (UniProt P08908); assay: Displacement of [3H]8-OH-DPAT from recombinant human 5-HT1A receptor at 10 uM after 60 mins by scintillation counting analysis relative to control
[10] = Volume of distribution at steady state in rat at 10 mg/kg, iv; type: ADME, organism-based; details: in vivo, read-out: Vdss
[11] = target: Endothelin-1 receptor (Homo sapiens) (UniProt P25101); assay: Displacement of [125I]endothelin-1 from human recombinant endothelin ETA receptor at 10 uM after 120 mins by scintillation counting analysis relative to control
Mus musculus [12] = assay: Hepatotoxicity in mouse assessed as effect on ALT level at 1 to 50 mg/kg, ip dosed daily for 1 month; type: toxicity, organism-based; details: in vivo
In short: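 Groups of n = 5 mice were dosed daily at 1-50 mg/kg for one month. Liver function markers (albumin, globulin, ALK, ALT) were measured alongside body weight, blood counts and renal markers.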

Mus musculus [13] = assay: Renal toxicity in mouse at 1 to 50 mg/kg, ip dosed daily for 1 month by histological analysis; type: organism-based; details: in vivo
[14] = Cmax in rat at 20 mg/kg, po; type: ADME, organism-based; design: dose 20 mg/kg, route oral; details: in vivo
[15] = target: Sodium-dependent serotonin transporter (Homo sapiens) (UniProt P31645); assay: Binding affinity to human serotonin transporter at 10 uM by antagonist radioligand assay relative to control; design: scale not given: the % may be the effect or the level left
[16] = target: Muscarinic acetylcholine receptor M1 (Homo sapiens) (UniProt P11229); assay: Displacement of [125I]pirenzepine from human recombinant M1 receptor at 10 uM after 60 mins by scintillation counting analysis relative to control
Rattus norvegicus = organism: Rattus norvegicus; assay: Displacement of [3H]flunitrazepam from rat brain central BZD at 10 uM after 60 mins by radioligand binding assay relative to control
[17] = target: Delta-type opioid receptor (Homo sapiens) (UniProt P41143); assay: Displacement of [3H]DADLE from human recombinant delta opioid receptor after 60 mins by scintillation counting analysis relative to control
Mus musculus [18] = assay: Anti-inflammatory activity in poly(I:C)-induced airway inflammation C57BL/6 mouse model assessed as reduction in mISG54 expression in lung at 10 mg/kg, ip administered 1 day prior to poly(I:C) stimulation and redosed on day 2 followed by poly(I:C) stimulation; type: functional, organism-based
In short: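 Male C57BL/6J mice, 12 weeks old, were given 10 mg/kg i.p. one day before stimulation. The next day they got a second dose, immediately followed by intranasal poly(I:C) (300 μg in 50 μL PBS) or PBS alone. Compound was taken up in DMSO and diluted in 10% hydroxypropyl β-cyclodextrin in PBS. Mice were euthanized one day later and lung tissue was collected for cytokine expression.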

[19] = target: Glutamate [NMDA] receptor (Homo sapiens) (UniProt Q05586+Q12879+Q13224+O15399+O60391+Q14957+Q8TCU5); assay: Binding affinity to NMDA receptor (unknown origin) at 10 uM by antgonist radioligand assay relative to control; type: protein-complex assay
[20] = target: Cholecystokinin receptor type A (Homo sapiens) (UniProt P32238); assay: Displacement of [125I]CCK-8s from human recombinant CCK1 receptor at 10 uM after 60 mins by scintillation counting analysis relative to control
[21] = target: Vasopressin V1a receptor (Homo sapiens) (UniProt P37288); assay: Displacement of [3H]AVP from human recombinant V1a receptor at 10 uM after 60 mins by scintillation counting analysis relative to control
[22] = target: Tyrosine-protein kinase Lck (Homo sapiens) (UniProt P06239); assay: Inhibition of human recombinant LCK using Ulight-Poly GAT[EAY(1:1:1)]n as substrate after 10 mins relative to control; design: scale not given: the % may be the effect or the level left
[23] = target: Mu-type opioid receptor (Homo sapiens) (UniProt P35372); assay: Displacement of [3H]DAMGO from human recombinant mu opioid receptor at 10 uM after 120 mins by scintillation counting analysis relative to control
[24] = target: 5-hydroxytryptamine receptor 3A (Homo sapiens) (UniProt P46098); assay: Displacement of [3H]BRL 43694 from human recombinant 5-HT3 receptor at 10 uM after 120 mins by scintillation counting analysis relative to control
CREB-binding protein = CREB-binding protein (Homo sapiens, UniProt Q92793); assay: Inhibition of CBP (unknown origin) after 1 hr by TR-FRET assay
In short: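 Isolated bromodomain in a kit TR-FRET assay. Inhibitor series 0.01 nM to 100 μM, incubated 1 h at room temperature. Excitation 340 nm, emission read at 620 and 670 nm with 100 μs delay and 500 μs window. IC50 from the sigmoidal plot of the 670/620 ratio against concentration. Mean of at least two runs.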

Mus musculus [25] = assay: Pulmonary toxicity in mouse at 1 to 50 mg/kg, ip dosed daily for 1 month by histological analysis; type: organism-based; details: in vivo
[26] = target: D(2) dopamine receptor (Homo sapiens) (UniProt P14416); assay: Displacement of [3H]7-OH-DPAT from human recombinant dopamine D2S receptor at 10 uM after 60 mins by scintillation counting analysis relative to control
[27] = target: Histamine H1 receptor (Homo sapiens) (UniProt P35367); assay: Displacement of [3H]pyrilamine from human recombinant histamine H1 receptor at 10 uM after 60 mins by scintillation counting analysis relative to control
[28] = target: Alpha-1A adrenergic receptor (Homo sapiens) (UniProt P35348); assay: Displacement of [3H]prazosin from human recombinant adrenergic alpha1A receptor at 10 uM after 120 mins by scintillation counting analysis relative to control

Cholecystokinin receptor type A (Homo sapiens), sequence (P32238 whole entry): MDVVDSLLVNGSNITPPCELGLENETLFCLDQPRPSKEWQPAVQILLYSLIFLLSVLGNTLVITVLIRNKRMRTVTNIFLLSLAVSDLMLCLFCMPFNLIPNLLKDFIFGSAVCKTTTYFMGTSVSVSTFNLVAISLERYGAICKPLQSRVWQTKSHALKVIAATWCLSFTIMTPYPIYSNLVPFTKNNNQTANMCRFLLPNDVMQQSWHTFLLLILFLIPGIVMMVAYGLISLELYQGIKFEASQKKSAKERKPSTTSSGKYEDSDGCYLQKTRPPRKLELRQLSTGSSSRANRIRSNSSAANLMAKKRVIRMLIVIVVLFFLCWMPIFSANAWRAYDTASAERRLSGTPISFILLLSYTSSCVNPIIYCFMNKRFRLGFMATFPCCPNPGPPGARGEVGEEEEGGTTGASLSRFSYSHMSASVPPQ
Sodium-dependent serotonin transporter (Homo sapiens), sequence (P31645 whole entry, looked up): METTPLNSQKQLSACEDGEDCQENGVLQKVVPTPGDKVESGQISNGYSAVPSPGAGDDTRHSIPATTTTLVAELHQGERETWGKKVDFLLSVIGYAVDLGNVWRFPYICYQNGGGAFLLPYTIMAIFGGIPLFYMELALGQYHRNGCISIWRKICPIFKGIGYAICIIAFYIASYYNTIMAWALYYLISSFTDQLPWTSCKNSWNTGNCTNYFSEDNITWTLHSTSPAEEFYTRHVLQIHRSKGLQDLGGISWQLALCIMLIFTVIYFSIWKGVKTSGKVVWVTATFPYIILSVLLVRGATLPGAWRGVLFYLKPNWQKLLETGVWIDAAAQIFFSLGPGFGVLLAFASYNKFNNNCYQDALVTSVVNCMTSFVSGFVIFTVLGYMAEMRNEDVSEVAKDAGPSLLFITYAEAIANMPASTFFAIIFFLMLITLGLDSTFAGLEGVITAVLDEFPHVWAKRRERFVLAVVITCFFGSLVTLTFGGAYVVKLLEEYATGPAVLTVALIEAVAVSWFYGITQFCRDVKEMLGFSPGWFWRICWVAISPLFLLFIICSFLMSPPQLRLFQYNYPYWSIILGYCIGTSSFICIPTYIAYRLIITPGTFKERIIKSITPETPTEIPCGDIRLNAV
D(1A) dopamine receptor (Homo sapiens), sequence (P21728 whole entry): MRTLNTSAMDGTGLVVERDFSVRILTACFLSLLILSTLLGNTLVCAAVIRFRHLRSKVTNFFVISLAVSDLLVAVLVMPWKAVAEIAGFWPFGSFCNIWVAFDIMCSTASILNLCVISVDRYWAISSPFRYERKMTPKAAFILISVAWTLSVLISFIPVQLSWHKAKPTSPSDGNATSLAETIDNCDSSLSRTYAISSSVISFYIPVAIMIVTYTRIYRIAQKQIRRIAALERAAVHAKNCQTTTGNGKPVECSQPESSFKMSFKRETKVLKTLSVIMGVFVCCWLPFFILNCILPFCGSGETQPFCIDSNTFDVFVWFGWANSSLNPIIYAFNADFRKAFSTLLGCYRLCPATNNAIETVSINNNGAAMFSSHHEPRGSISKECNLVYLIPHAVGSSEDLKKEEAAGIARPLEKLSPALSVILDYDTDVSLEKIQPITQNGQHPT
Muscarinic acetylcholine receptor M2 (Homo sapiens), sequence (P08172 whole entry): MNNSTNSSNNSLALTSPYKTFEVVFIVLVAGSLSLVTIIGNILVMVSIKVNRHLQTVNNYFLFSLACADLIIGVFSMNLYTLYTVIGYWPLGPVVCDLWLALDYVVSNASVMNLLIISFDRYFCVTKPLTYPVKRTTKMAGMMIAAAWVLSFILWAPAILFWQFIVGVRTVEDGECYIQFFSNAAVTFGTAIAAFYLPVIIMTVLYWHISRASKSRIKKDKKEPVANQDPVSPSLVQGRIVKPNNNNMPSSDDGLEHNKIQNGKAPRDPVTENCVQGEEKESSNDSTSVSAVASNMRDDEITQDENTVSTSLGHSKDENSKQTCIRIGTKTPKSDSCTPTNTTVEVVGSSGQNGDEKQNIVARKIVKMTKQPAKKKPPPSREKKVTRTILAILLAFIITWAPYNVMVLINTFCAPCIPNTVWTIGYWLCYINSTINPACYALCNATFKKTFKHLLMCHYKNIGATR
CREB-binding protein, sequence (Q92793 whole entry): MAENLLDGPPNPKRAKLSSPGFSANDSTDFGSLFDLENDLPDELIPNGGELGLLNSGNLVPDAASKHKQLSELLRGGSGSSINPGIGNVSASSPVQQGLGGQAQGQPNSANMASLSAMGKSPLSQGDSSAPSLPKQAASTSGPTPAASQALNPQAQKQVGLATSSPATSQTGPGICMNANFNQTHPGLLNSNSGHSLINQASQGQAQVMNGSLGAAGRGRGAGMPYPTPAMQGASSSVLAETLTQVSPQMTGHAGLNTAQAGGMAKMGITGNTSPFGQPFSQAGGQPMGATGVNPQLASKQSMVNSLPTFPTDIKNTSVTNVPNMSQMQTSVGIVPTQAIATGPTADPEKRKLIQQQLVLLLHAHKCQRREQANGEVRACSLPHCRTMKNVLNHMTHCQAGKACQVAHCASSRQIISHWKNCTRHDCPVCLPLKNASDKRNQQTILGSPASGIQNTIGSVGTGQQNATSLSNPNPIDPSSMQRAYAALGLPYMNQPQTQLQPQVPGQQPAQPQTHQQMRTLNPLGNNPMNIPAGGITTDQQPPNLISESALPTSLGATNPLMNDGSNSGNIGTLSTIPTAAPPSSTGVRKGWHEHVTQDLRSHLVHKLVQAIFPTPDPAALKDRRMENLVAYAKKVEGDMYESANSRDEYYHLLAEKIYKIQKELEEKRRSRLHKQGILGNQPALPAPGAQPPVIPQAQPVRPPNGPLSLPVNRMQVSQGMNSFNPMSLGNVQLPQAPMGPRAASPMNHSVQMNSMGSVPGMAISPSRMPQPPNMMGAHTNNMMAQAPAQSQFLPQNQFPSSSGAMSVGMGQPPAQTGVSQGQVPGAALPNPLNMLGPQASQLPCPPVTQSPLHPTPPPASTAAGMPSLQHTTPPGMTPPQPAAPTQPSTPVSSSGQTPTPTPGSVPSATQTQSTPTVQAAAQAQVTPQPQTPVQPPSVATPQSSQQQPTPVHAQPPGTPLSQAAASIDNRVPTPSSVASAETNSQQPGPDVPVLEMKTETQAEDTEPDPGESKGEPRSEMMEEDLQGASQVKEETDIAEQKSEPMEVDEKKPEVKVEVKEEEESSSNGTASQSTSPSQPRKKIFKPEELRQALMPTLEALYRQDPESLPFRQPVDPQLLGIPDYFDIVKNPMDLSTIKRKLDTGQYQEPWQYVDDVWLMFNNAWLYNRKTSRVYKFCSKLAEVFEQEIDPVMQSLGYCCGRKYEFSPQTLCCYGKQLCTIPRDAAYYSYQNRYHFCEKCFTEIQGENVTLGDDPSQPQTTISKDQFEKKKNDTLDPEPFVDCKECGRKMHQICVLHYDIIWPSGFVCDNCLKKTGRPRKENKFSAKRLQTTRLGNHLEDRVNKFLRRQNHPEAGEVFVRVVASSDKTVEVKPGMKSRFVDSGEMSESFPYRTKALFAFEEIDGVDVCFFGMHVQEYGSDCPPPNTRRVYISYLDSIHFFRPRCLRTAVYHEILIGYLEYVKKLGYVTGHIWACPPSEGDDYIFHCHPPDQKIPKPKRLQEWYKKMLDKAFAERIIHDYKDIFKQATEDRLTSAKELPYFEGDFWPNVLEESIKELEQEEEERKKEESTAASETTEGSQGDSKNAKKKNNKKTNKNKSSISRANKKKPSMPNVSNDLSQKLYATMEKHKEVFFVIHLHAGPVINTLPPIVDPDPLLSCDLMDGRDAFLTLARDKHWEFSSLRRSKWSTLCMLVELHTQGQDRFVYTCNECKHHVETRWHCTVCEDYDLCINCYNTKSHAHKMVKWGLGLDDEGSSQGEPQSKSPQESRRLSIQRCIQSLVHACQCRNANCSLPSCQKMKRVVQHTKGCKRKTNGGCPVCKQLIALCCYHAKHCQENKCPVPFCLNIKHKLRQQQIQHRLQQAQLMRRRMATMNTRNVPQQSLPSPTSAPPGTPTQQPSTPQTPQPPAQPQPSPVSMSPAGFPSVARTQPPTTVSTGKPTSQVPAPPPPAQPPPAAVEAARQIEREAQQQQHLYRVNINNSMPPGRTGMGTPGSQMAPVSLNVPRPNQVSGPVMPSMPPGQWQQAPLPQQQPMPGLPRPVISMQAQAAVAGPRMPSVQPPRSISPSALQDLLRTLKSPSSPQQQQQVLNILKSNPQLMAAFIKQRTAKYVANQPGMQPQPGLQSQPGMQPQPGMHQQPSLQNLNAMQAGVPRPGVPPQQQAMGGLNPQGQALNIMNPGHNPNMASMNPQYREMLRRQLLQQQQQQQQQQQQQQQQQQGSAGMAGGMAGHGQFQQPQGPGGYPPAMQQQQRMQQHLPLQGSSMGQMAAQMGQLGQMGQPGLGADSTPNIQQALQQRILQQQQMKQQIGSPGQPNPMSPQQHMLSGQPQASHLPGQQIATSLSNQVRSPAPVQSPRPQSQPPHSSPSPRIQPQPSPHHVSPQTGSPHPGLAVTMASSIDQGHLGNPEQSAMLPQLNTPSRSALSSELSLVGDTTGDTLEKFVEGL
Cannabinoid receptor 1 (Homo sapiens), sequence (P21554 whole entry): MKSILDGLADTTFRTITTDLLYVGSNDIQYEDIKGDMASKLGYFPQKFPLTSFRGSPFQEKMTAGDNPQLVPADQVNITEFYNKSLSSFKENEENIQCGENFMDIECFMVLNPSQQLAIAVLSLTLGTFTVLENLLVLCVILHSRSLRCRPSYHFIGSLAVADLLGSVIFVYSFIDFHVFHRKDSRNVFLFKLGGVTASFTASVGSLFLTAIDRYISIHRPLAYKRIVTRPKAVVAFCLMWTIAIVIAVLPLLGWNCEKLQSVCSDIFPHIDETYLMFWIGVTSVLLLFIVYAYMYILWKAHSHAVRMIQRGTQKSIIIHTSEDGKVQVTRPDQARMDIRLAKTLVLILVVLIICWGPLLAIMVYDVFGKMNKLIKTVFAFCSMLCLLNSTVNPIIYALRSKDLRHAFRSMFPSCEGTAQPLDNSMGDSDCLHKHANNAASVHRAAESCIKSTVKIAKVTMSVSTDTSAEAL

## Cc1cc(/N=N/c2ccc(S(=O)(=O)NC3CCCC3)cc2)c(N)cc1O
Mus musculus [1]
  Activity: Active
[2]
  Activity: 8.9%
[3]
  Activity: 24.7%
[4]
  Activity: 21.6%
[5]
  Activity: 39.4%
[6]
  Activity: 21.9%
Mus musculus [7]
  Activity: Non-Toxic
Mus musculus [8]
  Activity: Non-Toxic
[9]
  Activity: -0.1%
[10]
  Vd: 1.12 L/kg
[11]
  Activity: -4.3%
Mus musculus [12]
  Activity: Non-Toxic
Mus musculus [13]
  Activity: Non-Toxic
[14]
  Cmax: 36 ng/mL
[15]
  Activity: 15%
[16]
  Activity: -1.5%
Rattus norvegicus
  Activity: 8.3%
[17]
  Activity: -2.7%
Mus musculus [18]
  Activity: Active
[19]
  Activity: 17%
[20]
  Activity: 17.4%
[21]
  Activity: 32.4%
[22]
  Activity: -20.6%
[23]
  Activity: 17.4%
[24]
  Activity: -12.9%
CREB-binding protein
  IC50: > 10 µM
Mus musculus [25]
  Activity: Non-Toxic
[26]
  Activity: 36.9%
[27]
  Activity: 7.1%
[28]
  Activity: 17.2%

— ChEMBL document CHEMBL4152207, “Discovery of potent and selective BRD4 inhibitors capable of blocking TLR3-induced acute airway inflammation” (Eur J Med Chem, 2018)
